Reference: ChEMBL document CHEMBL1123757, “Selective thromboxane synthetase inhibitors and antihypertensive agents. New derivatives of 4-hydrazino-5H-pyridazino[4,5-b]indole, 4-hydrazinopyridazino[4,5-a]indole, and related compounds” (J Med Chem, 1987)

Key:
Rattus norvegicus [1] = test: Antihypertensive activity in spontaneously hypertensive rats (SHR) measured by percentage fall in cardiac rhythm (CR) at 25 mg/kg administered intraperitoneally at 24 h;No significance; type: functional, organism-based; design: dose 25 mg/kg; conditions: Heart
Outline: (§1)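 Unanesthetized Okamoto-strain SHR, male and female, 8 weeks old, 300–350 g, systolic pressure ≥190 mmHg, heart rate 400–650 beats/min; five animals per dose. Given ip at 2.5 mL/kg, dissolved or suspended in normal saline or saline with 0.2% (carboxymethyl)cellulose and 1.0% Tween 80. Tail AP and CR recorded by mechanical transduction at set times; reported as percentage fall from control.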

Rattus norvegicus [2] = test: Antihypertensive activity in spontaneously hypertensive rats (SHR) measured by percentage fall in arterial pressure (AP) at 1 mg/kg administered intraperitoneally at 24 h; No significance; type: functional, organism-based; design: dose 1 mg/kg; conditions: Artery; outline: as §1
Rattus norvegicus [3] = test: Antihypertensive activity in spontaneously hypertensive rats (SHR) measured by percentage fall in cardiac rhythm (CR) at 5 mg/kg administered perorally at 3 h;No significance; type: functional, organism-based; design: dose 5 mg/kg; conditions: Heart
Outline: (§2)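 Conscious SHR (Okamoto strain), 8 weeks old, male and female, 300–350 g, systolic BP ≥190 mmHg, CR 400–650 beats/min. Given ip or po at 2.5 mL/kg in normal saline or saline with 0.2% (carboxymethyl)cellulose and 1.0% Tween 80. Tail AP and CR recorded by mechanical transduction at 1, 3, 5 and 24 h, five animals per dose. Effect expressed as % fall versus control.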

Rattus norvegicus [4] = test: Percent fall in systolic blood pressure, directly measured on carotid (iv on the jugular vein) of spontaneously hypertensive rats at 1 mg/kg after 180 minutes; No significance; type: functional, organism-based; design: dose 1 mg/kg; conditions: Artery
Outline: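 Anesthetized (sodium pentobarbital, 70 mg/kg) male and female Okamoto SHR, 8 weeks old, 300–350 g. Given iv into the jugular vein in normal saline. Arterial pressure and cardiac rhythm are recorded directly from the carotid by polygraph at set times after dosing. Each is expressed as percent change from the pre-dose control value.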

Rattus norvegicus [5] = test: Antihypertensive activity in spontaneously hypertensive rats (SHR) measured by percentage fall in arterial pressure (AP) at 25 mg/kg administered perorally at 5 h; No significance; type: functional, organism-based; design: dose 25 mg/kg; conditions: Artery
Outline: (§3)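 Oral dosing at 2.5 mL/kg to unanesthetized male and female Okamoto-strain SHR (8 weeks old, 300–350 g, systolic pressure ≥190 mmHg, heart rate 400–650 beats/min), five per dose. Vehicle was normal saline or saline with 0.2% (carboxymethyl)cellulose and 1.0% Tween 80. AP measured on the tail by mechanical transduction at set times; expressed as percentage fall from control.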

Rattus norvegicus [6] = test: Antihypertensive activity in spontaneously hypertensive rats (SHR) measured by percentage fall in arterial pressure (AP) at 5 mg/kg administered perorally at 24 h; No significance; type: functional, organism-based; design: dose 5 mg/kg; conditions: Artery; outline: as §3
Rattus norvegicus [7] = test: Antihypertensive activity in spontaneously hypertensive rats (SHR) measured by percentage fall in cardiac rhythm (CR) at 25 mg/kg administered perorally at 24 h; No significance; type: functional, organism-based; design: dose 25 mg/kg; conditions: Heart; outline: as §2
Rattus norvegicus [8] = test: Antihypertensive activity in spontaneously hypertensive rats (SHR) measured by percentage fall in cardiac rhythm (CR) at 5 mg/kg administered perorally at 5 h; No significance; type: functional, organism-based; design: dose 5 mg/kg; conditions: Heart; outline: as §2
Rattus norvegicus [9] = test: Antihypertensive activity in spontaneously hypertensive rats (SHR) measured by percentage fall in cardiac rhythm (CR) at 5 mg/kg administered perorally at 24 h; No significance; type: functional, organism-based; design: dose 5 mg/kg; conditions: Heart; outline: as §2
Rattus norvegicus [10] = test: Antihypertensive activity in spontaneously hypertensive rats (SHR) measured by percentage fall in arterial pressure (AP) at 25 mg/kg administered perorally at 24 h; No significance; type: functional, organism-based; design: dose 25 mg/kg; conditions: Artery; outline: as §3
Rattus norvegicus [11] = test: Antihypertensive activity in spontaneously hypertensive rats (SHR) measured by percentage fall in cardiac rhythm (CR) at 5 mg/kg administered intraperitoneally at 3 h;No significance; type: functional, organism-based; design: dose 5 mg/kg; conditions: Heart; outline: as §2
Homo sapiens [12] = species: Homo sapiens; test: In vitro inhibition of platelet aggregation induced by AA (PRP incubated for 60 minutes at 37 degree C) at 10e-5 M;No significance; type: functional
Outline: (§4)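 Human venous blood anticoagulated with 3.8% sodium citrate (1:9). PRP from centrifugation at 800 rpm for 10 min at room temperature. Count adjusted with PPP to […]. Compound in saline with 10% ethylene glycol is added to PRP and incubated at 37 °C before the agonist. Agonists: ADP 2×10^-5 M, AA 0.6 mM, PGH2 2.8 μM, adrenaline 0.6 μM. Born absorbance aggregometry; n = 5.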

Rattus norvegicus [13] = test: Antihypertensive activity in spontaneously hypertensive rats (SHR) measured by percentage fall in cardiac rhythm (CR) at 5 mg/kg administered intraperitoneally at 24 h; No significance; type: functional, organism-based; design: dose 5 mg/kg; conditions: Heart; outline: as §2
Homo sapiens [14] = species: Homo sapiens; test: In vitro inhibition of platelet aggregation induced by DD (PRP incubated for 5 minutes at 37 degree C) at 10e-5 M;No significance; type: functional; outline: as §4
Rattus norvegicus [15] = test: Antihypertensive activity in spontaneously hypertensive rats (SHR) measured by percentage fall in cardiac rhythm (CR) at 25 mg/kg administered perorally at 5 h; No significance; type: functional, organism-based; design: dose 25 mg/kg; conditions: Heart; outline: as §2
Rattus norvegicus [16] = test: Antihypertensive activity in spontaneously hypertensive rats (SHR) measured by percentage fall in cardiac rhythm (CR) at 5 mg/kg administered intraperitoneally at 1 h;No significance; type: functional, organism-based; design: dose 5 mg/kg; conditions: Heart; outline: as §2
Rattus norvegicus [17] = test: Antihypertensive activity in spontaneously hypertensive rats (SHR) measured by percentage fall in arterial pressure (AP) at 1 mg/kg administered intraperitoneally at 5 h; No significance; type: functional, organism-based; design: dose 1 mg/kg; conditions: Artery; outline: as §1
Rattus norvegicus [18] = test: Antihypertensive activity in spontaneously hypertensive rats (SHR) measured by percentage fall in cardiac rhythm (CR) at 25 mg/kg administered perorally at 3 h;No significance; type: functional, organism-based; design: dose 25 mg/kg; conditions: Heart; outline: as §2
Rattus norvegicus [19] = test: Antihypertensive activity in spontaneously hypertensive rats (SHR) measured by percentage fall in cardiac rhythm (CR) at 25 mg/kg administered intraperitoneally at 1 h;No significance; type: functional, organism-based; design: dose 25 mg/kg; conditions: Heart; outline: as §1
Rattus norvegicus [20] = test: Antihypertensive activity in spontaneously hypertensive rats (SHR) measured by percentage fall in arterial pressure (AP) at 5 mg/kg administered perorally at 5 h; No significance; type: functional, organism-based; design: dose 5 mg/kg; conditions: Artery; outline: as §3

CCOc1ccc2[nH]c3c(NN)nncc3c2c1
inactive: Decrease in CR (Rattus norvegicus [1]) No significant values | Decrease in AP (Rattus norvegicus [2]) No significant values | Decrease in blood pressure (Rattus norvegicus [3]) No significant values | Decrease in AP (Rattus norvegicus [4]) No significant values | Decrease in AP (Rattus norvegicus [5]) No significant values | Decrease in AP (Rattus norvegicus [6]) No significant values | Decrease in AP (Rattus norvegicus [7]) No significant values | Decrease in AP (Rattus norvegicus [8]) No significant values | Decrease in CR (Rattus norvegicus [9]) No significant values | Decrease in blood pressure (Rattus norvegicus [10]) No significant values | Decrease in blood pressure (Rattus norvegicus [11]) No significant values | inhibition (Homo sapiens [12]) No significant values | Decrease in CR (Rattus norvegicus [13]) No significant values | inhibition (Homo sapiens [14]) No significant values | Decrease in CR (Rattus norvegicus [15]) No significant values | Decrease in CR (Rattus norvegicus [16]) No significant values | Decrease in AP (Rattus norvegicus [17]) No significant values | Decrease in blood pressure (Rattus norvegicus [18]) No significant values | Decrease in CR (Rattus norvegicus [19]) No significant values | Decrease in AP (Rattus norvegicus [20]) No significant values
